Tests used:
Conditions in all cases: stereoisomer not certain
OR10A6 (Homo sapiens) = target: T1, OR10A6 (Homo sapiens) (UniProt Q8NH74)
T1 sequence (whole entry): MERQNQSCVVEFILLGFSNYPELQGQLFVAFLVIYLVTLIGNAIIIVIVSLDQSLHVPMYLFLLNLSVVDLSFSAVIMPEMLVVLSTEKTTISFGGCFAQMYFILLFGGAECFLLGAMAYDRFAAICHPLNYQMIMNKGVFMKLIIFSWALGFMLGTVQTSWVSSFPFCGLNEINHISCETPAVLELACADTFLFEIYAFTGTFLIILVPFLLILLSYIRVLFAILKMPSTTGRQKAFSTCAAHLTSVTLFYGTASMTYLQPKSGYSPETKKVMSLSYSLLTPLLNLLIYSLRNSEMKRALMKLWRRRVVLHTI
How it was run: (§1)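 Transient luciferase assays in mammalian cell lines were common, though methods varied by source. The values come from published papers and their supplementary material, with extra details from the original authors when needed. Responsive refers to a measured signal the original authors judged statistically different from baseline, and non-responsive (inactive) to the remainder.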

OR10H1 (Homo sapiens) = target: T2, OR10H1 (Homo sapiens) (UniProt Q9Y4A9)
T2 sequence (whole entry): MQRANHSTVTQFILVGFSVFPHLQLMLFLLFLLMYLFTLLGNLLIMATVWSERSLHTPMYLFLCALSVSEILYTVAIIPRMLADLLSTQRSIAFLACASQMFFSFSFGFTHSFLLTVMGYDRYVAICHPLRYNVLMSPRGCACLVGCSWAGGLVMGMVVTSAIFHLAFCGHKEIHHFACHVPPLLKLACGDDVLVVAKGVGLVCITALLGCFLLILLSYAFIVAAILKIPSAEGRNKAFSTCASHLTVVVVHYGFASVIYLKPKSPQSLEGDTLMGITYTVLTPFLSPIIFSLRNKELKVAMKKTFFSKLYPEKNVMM
How it was run: as §1

OR10A7 (Homo sapiens) = target: T3, OR10A7 (Homo sapiens) (UniProt Q8NGE5)
T3 sequence (whole entry): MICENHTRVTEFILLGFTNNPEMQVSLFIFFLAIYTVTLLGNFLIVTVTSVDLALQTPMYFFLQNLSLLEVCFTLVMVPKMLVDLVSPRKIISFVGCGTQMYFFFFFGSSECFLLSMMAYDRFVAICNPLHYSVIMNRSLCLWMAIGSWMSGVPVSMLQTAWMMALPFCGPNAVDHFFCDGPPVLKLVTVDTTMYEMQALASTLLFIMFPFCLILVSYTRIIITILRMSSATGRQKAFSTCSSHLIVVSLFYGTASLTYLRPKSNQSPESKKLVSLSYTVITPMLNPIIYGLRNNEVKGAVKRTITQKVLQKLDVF
How it was run: as §1
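Also: active if original authors judged signal statistically different from baseline.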

Which “odorant receptor agonist call” value (OR10A6 (Homo sapiens)) does the source give for CCC(=O)OCCCc1ccccc1 here?
Its value is “inactive”.

Which “odorant receptor agonist call” value (OR10H1 (Homo sapiens)) does the source give for c1ccccc1 here?
Its value is “inactive”.

How did the “odorant receptor agonist call” value (OR10A7 (Homo sapiens)) turn out when CC(C)CS was run?
The value was “inactive”.

— the M2OR odorant receptor database
